# Data published in ChEMBL document CHEMBL3244044, “Synthesis and antitumor activity of halogen-substituted 4-(3,3-dimethyl-1-triazeno)quinolines” (J Med Chem, 1978).
# Tests used:
# Mus musculus [1] = assay: Toxicity in mouse P388 cells allografted mouse at 50 mg/kg, ip qd for 9 days; type: organism-based; design: dose 50 mg/kg, route intraperitoneal; details: in vivo, 216 h
# Procedure, shortened: (§1)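 NCI protocol. Groups of five to ten mice were inoculated intraperitoneally with about 10^6 tumor cells. Drug was given ip once daily for 9 consecutive days, starting 24 h after tumor implantation, over a range of dose levels. Toxicity was read as the average body weight change at the end of drug treatment.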
# Mus musculus [2] = assay: Toxicity in mouse L1210 cells allografted mouse at 40 mg/kg, ip qd for 9 days; type: organism-based; design: dose 40 mg/kg, route intraperitoneal; details: in vivo, 216 h
# Procedure, shortened: (§2)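 Groups of five to ten mice were inoculated ip with about 10^6 L1210 cells and dosed once daily for 9 consecutive days beginning 24 h post-implantation. Toxicity was taken as the average body weight change at the end of drug treatment.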
# Mus musculus [3] = assay: Toxicity in mouse P388 cells allografted mouse at 20 mg/kg, ip qd for 9 days; type: organism-based; design: dose 20 mg/kg, route intraperitoneal; details: in vivo, 216 h; procedure, shortened: as §1
# [4] = Binding affinity to synthetic melanin at 5.8 mg/100 mL after 15 mins by UV-spectroscopic analysis; type: physicochemical; details: 0.25 h
# Procedure, shortened: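 Synthetic melanin was made from DL-Dopa with tyrosinase in 0.1 M phosphate pH 6.6 at 37 °C for 4 h. Melanin suspension (1.1 mg dry weight) was mixed with phosphate buffer (0.05 M, pH 6.4, 5% Me2SO), water, and 1 mL of drug solution (5.8 mg/100 mL). The mixture was shaken 15 min at room temperature and filtered. Unbound drug in the filtrate was measured by UV against a drug-free blank.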
# P388 [5] = assay: Antitumor activity against mouse P388 cells allografted mouse assessed as host survival at 20 mg/kg, ip qd for 9 days relative to control; type: functional; details: route intraperitoneal
# Procedure, shortened: (§3)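 NCI protocol: groups of five to ten mice inoculated ip with approximately 10^6 P-388 or L1210 cells. Drug given over a range of dose levels starting 24 h after implantation, once daily for 9 consecutive days. Survival expressed as %T/C = (average survival of treated)/(average survival of control) × 100.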
# Mus musculus [6] = assay: Toxicity in mouse P388 cells allografted mouse at 40 mg/kg, ip qd for 9 days; type: organism-based; design: dose 40 mg/kg, route intraperitoneal; details: in vivo, 216 h; procedure, shortened: as §1
# P388 [7] = assay: Antitumor activity against mouse P388 cells allografted mouse assessed as host survival at 40 mg/kg, ip qd for 9 days relative to control; type: functional; details: route intraperitoneal; procedure, shortened: as §3
# L1210 [8] = assay: Antitumor activity against mouse L1210 cells allografted mouse assessed as host survival at 40 mg/kg, ip qd for 9 days relative to control; type: functional; details: route intraperitoneal; procedure, shortened: as §3
# Mus musculus [9] = assay: Toxicity in mouse L1210 cells allografted mouse at 30 mg/kg, ip qd for 9 days; type: organism-based; design: dose 30 mg/kg, route intraperitoneal; details: in vivo, 216 h; procedure, shortened: as §2
# L1210 [10] = assay: Antitumor activity against mouse L1210 cells allografted mouse assessed as host survival at 30 mg/kg, ip qd for 9 days relative to control; type: functional; details: route intraperitoneal; procedure, shortened: as §3
# P388 [11] = assay: Antitumor activity against mouse P388 cells allografted mouse assessed as host survival at 30 mg/kg, ip qd for 9 days relative to control; type: functional; details: route intraperitoneal; procedure, shortened: as §3
# P388 [12] = assay: Antitumor activity against mouse P388 cells allografted mouse assessed as host survival at 50 mg/kg, ip qd for 9 days relative to control; type: functional; details: route intraperitoneal; procedure, shortened: as §3
# Mus musculus [13] = assay: Toxicity in mouse P388 cells allografted mouse at 30 mg/kg, ip qd for 9 days; type: organism-based; design: dose 30 mg/kg, route intraperitoneal; details: in vivo, 216 h; procedure, shortened: as §1
# B16 [14] = assay: Antitumor activity against mouse B16 cells allografted mouse assessed as host survival at 40 mg/kg, ip qd for 9 days relative to control; type: functional; details: route intraperitoneal
# Procedure, shortened: (§4)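 B16 melanoma-bearing mice given drug ip once daily for 9 days, starting 24 h after tumor implantation. Read-out is average survival in days, expressed as %T/C = (average survival of treated mice)/(average survival of control mice) × 100.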
# B16 [15] = assay: Antitumor activity against mouse B16 cells allografted mouse assessed as host survival at 66.7 mg/kg, ip qd for 9 days relative to control; type: functional; details: route intraperitoneal; procedure, shortened: as §4
# Mus musculus [16] = assay: Toxicity in mouse B16 cells allografted mouse at 40 mg/kg, ip qd for 9 days; type: organism-based; design: dose 40 mg/kg, route intraperitoneal; details: in vivo, 216 h
# Procedure, shortened: (§5)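 Mice bearing B16 melanoma, dosed ip once daily for 9 days from 24 h after tumor implantation. Toxicity is recorded as the average body weight change at the end of drug treatment.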
# Mus musculus [17] = assay: Toxicity in mouse B16 cells allografted mouse at 66.7 mg/kg, ip qd for 9 days; type: organism-based; design: dose 66.7 mg/kg, route intraperitoneal; details: in vivo, 216 h; procedure, shortened: as §5
# Mus musculus [18] = assay: Toxicity in mouse B16 cells allografted mouse at 24 mg/kg, ip qd for 9 days; type: organism-based; design: dose 24 mg/kg, route intraperitoneal; details: in vivo, 216 h; procedure, shortened: as §5
# B16 [19] = assay: Antitumor activity against mouse B16 cells allografted mouse assessed as host survival at 24 mg/kg, ip qd for 9 days relative to control; type: functional; details: route intraperitoneal; procedure, shortened: as §4
# Mus musculus [20] = assay: Toxicity in mouse L1210 cells allografted mouse at 20 mg/kg, ip qd for 9 days; type: organism-based; design: dose 20 mg/kg, route intraperitoneal; details: in vivo, 216 h; procedure, shortened: as §2
# L1210 [21] = assay: Antitumor activity against mouse L1210 cells allografted mouse assessed as host survival at 20 mg/kg, ip qd for 9 days relative to control; type: functional; details: route intraperitoneal; procedure, shortened: as §3
# P388 [22] = assay: Antitumor activity against mouse P388 cells allografted mouse assessed as host survival at 10 mg/kg, ip qd for 9 days relative to control; type: functional; details: route intraperitoneal; procedure, shortened: as §3
# Mus musculus [23] = assay: Toxicity in mouse P388 cells allografted mouse at 10 mg/kg, ip qd for 9 days; type: organism-based; design: dose 10 mg/kg, route intraperitoneal; details: in vivo, 216 h; procedure, shortened: as §1
SMILES,Activity (Mus musculus [1]) [%],Activity (Mus musculus [2]) [%],Activity (Mus musculus [3]) [%],Activity [4] [%],T/C (P388 [5]) [%],Activity (Mus musculus [6]) [%],T/C (P388 [7]) [%],T/C (L1210 [8]) [%],Activity (Mus musculus [9]) [%],T/C (L1210 [10]) [%],T/C (P388 [11]) [%],T/C (P388 [12]) [%],Activity (Mus musculus [13]) [%],Activity (Mus musculus [20]) [%],T/C (L1210 [21]) [%],also measured
CN(C)/N=N\c1ccnc2ccc(Br)cc12,-8.9,-5.8,18,55.3,123,-3.5,111,154,-1,150,127,131,,,,
CN(C)/N=N\c1ccnc2cc(Br)ccc12,-15.1,-2.8,,57.3,,-8.9,133,141,10,129,133,125,-2.4,,,
CN(C)/N=N\c1ccnc2c(Br)cccc12,-5,-5.9,16,48.1,109,-3.3,125,144,6.1,137,113,117,4.8,,,Survival (B16 [14]): 19 days; T/C (B16 [14]): 90%; Survival (B16 [15]): 21.3 days; T/C (B16 [15]): 101%; Activity (Mus musculus [16]): -3%; Activity (Mus musculus [17]): -3.7%; Activity (Mus musculus [18]): -1.1%; Survival (B16 [19]): 20.3 days; T/C (B16 [19]): 97%
CN(C)/N=N\c1ccnc2ccc(Cl)cc12,,,0.8,41,139,,,,-10,156,137,,-12.9,1,146,T/C (P388 [22]): 129%; Activity (Mus musculus [23]): -3.1%
CN(C)/N=N\c1ccnc2cc(Cl)ccc12,,,,48,,-22.6,119,,-1,152,137,,-16.3,5.1,154,
